Tests used:
D(1A) dopamine receptor = D(1A) dopamine receptor (Sus scrofa, UniProt P50130); experiment: Binding affinity to pig cortical membrane dopamine D1 receptor
In short: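 Porcine D1 receptor binding: displacement of [³H]SCH23390, screened with test compound at 10 μM, 100 nM and 1 nM. Ki (nM) is the mean of 2–4 experiments, each in triplicate.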

[1] = Binding affinity to pig cortical membrane 5HT1A receptor; set-up: species or system Sus scrofa
In short: (§1)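 Porcine cortical membranes with selective radioligands: [³H]8-OH-DPAT or [³H][…] for 5-HT1A, [³H]ketanserin for 5-HT2, and [³H]prazosin for α1. Ki (nM) is the mean of 2–4 experiments, each in triplicate.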

[2] = Displacement of [3H]prazosin from pig cortical membrane adrenergic alpha-1 receptor; set-up: species or system Sus scrofa; in short: as §1
[3] = biological target: 5-hydroxytryptamine receptor 2A (Sus scrofa, UniProt P50129); experiment: Displacement of [3H]ketanserin from pig cortical membrane 5HT2 receptor; in short: as §1
D(2) dopamine receptor [4] = biological target: T1, D(2) dopamine receptor (Homo sapiens, UniProt P14416); experiment: Binding affinity to human dopamine D2 long receptor
In short: (§2)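 Competition radioligand binding at human dopamine receptors: displacement of [³H]spiperone from D2long, D3 and D4.4, screened with test compound at 10 μM, 100 nM and 1 nM. Ki values in nM are means of 2–4 experiments, each run in triplicate.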

D(3) dopamine receptor [5] = biological target: T2, D(3) dopamine receptor (Homo sapiens, UniProt P35462); experiment: Binding affinity to human D3 receptor; in short: as §2
D(4) dopamine receptor = biological target: T3, D(4) dopamine receptor (Homo sapiens, UniProt P21917); experiment: Binding affinity to human dopamine D4.4 receptor; in short: as §2
T3 sequence (P21917 whole entry): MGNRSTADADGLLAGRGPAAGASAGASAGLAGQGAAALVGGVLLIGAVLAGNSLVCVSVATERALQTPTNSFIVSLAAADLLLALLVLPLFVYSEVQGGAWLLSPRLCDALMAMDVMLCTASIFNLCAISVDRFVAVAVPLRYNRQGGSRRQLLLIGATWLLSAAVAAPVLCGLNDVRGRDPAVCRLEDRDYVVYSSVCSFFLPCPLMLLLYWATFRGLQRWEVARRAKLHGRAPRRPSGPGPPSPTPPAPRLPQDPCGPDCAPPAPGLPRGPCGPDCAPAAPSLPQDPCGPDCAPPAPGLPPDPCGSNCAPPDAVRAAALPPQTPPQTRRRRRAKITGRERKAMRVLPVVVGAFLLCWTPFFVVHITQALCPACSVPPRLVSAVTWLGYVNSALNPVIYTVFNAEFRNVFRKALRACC

D(2) dopamine receptor [6] = biological target: T1, D(2) dopamine receptor; experiment: Displacement of [3H][…] from human cloned dopamine D2 long receptor at 100 uM
D(3) dopamine receptor [7] = biological target: T2, D(3) dopamine receptor; experiment: Displacement of [3H]spiperone from human cloned dopamine D3 receptor at 100 uM
[8] = biological target: T4, D(4) dopamine receptor (Homo sapiens) (UniProt P21917); experiment: Displacement of [3H]spiperone from human cloned dopamine D4 receptor at 100 uM
T4 sequence (whole entry): T3 sequence (P21917 whole entry)

Homo sapiens = species on record: Homo sapiens; experiment: Selectivity for human dopamine D4 receptor over human dopamine D2 receptor
[9] = biological target: Dopamine receptors; D3 & D4 (Homo sapiens) (UniProt P35462+P21917); experiment: Selectivity for human dopamine D4 receptor over human dopamine D3 receptor
[10] = Distribution coefficient, log D at pH 7.4; assay type: physicochemical; conditions: octanol/water
In short: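 Lipophilicity determined on the ¹⁸F-labelled radioligand as logD at pH 7.4, n = 6.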

[11] = Stability in human serum at 90 mins; assay type: ADME, cell-free; conditions: read-out: Stability
In short: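 The ¹⁸F-labelled radioligand was incubated in human serum for 90 min, and intact tracer was quantified by radio-HPLC.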

5-hydroxytryptamine receptor 2A, sequence (P50129 whole entry): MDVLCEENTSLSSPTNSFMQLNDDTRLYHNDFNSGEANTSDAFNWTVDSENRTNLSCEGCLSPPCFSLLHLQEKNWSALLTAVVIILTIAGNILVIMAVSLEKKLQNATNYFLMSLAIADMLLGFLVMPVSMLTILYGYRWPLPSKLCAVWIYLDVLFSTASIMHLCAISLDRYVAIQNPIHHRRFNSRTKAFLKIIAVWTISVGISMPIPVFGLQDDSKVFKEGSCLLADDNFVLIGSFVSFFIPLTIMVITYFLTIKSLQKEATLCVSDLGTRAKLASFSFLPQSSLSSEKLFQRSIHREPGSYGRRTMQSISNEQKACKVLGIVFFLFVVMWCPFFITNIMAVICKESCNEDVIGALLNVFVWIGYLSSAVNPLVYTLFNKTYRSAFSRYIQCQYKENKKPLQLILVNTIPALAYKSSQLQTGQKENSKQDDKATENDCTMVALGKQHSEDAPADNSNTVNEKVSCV
T2 sequence (P35462 whole entry): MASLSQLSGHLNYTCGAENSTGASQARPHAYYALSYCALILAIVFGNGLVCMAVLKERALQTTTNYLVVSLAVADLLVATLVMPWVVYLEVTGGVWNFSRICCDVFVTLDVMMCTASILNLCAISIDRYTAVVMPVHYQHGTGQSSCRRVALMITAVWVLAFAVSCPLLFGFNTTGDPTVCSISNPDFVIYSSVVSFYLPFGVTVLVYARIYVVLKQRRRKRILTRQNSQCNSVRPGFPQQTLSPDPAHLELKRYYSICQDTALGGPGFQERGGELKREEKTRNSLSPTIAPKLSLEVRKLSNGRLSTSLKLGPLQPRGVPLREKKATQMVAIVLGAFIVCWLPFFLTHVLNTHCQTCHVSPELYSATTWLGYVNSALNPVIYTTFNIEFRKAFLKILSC
T1 sequence (P14416 whole entry): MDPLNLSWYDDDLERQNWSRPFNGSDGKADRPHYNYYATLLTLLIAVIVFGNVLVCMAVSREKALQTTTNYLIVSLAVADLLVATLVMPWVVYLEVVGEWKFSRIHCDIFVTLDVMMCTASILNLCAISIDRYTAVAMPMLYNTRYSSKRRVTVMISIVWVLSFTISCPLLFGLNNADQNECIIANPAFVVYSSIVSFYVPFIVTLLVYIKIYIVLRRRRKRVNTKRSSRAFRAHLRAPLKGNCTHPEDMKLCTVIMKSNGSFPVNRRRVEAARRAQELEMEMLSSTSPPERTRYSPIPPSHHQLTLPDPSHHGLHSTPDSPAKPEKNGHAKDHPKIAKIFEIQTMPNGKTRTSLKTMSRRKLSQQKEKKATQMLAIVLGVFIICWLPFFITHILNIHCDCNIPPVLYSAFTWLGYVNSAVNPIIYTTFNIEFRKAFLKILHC
D(1A) dopamine receptor, sequence (P50130 whole entry): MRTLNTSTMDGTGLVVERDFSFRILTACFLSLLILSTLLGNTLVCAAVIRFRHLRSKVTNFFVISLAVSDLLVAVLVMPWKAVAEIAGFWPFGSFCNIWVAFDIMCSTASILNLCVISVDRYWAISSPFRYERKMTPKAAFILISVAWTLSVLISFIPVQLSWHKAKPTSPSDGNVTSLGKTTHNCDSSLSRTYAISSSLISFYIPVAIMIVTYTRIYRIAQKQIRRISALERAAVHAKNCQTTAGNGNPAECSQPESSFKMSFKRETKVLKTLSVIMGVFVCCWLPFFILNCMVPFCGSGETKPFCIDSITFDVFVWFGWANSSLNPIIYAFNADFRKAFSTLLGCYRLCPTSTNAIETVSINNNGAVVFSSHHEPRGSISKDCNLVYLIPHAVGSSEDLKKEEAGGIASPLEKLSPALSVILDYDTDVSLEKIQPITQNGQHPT
Dopamine receptors; D3 & D4 (Homo sapiens), sequence (P35462 whole entry, looked up, one chain of several): as the sequence (P35462 whole entry) above

SMILES: COc1cc(CN2CCN(c3ccccc3OC)CC2)c(OCCF)cc1OC
- Ki (D(1A) dopamine receptor): 6800 nM
- Ki [1]: 100 nM
- Ki [2]: 13 nM
- Ki [3]: 280 nM
- Ki (D(2) dopamine receptor [4]): 94 nM
- Ki (D(3) dopamine receptor [5]): 330 nM
- Ki (D(4) dopamine receptor): 1.3 nM

SMILES: FCCOc1cccc(CN2CCN(c3ccc(Cl)cc3)CC2)c1
- Ki (D(1A) dopamine receptor): 5100 nM
- Ki [1]: 3300 nM
- Ki [2]: 190 nM
- Ki [3]: 980 nM
- Ki (D(2) dopamine receptor [4]): 590 nM
- Ki (D(3) dopamine receptor [5]): 1100 nM
- Ki (D(4) dopamine receptor): 82 nM

SMILES: Cc1ccc(N2CCN(Cc3ccccc3Br)CC2)cc1
- Activity (D(2) dopamine receptor [6]): 6%
- Activity (D(3) dopamine receptor [7]): 16%
- Activity [8]: 7%

SMILES: COc1cccc(CN2CCN(c3ccc(C)cc3)CC2)c1
- Activity (D(2) dopamine receptor [6]): 6%
- Activity (D(3) dopamine receptor [7]): 39%
- Activity [8]: 45%

SMILES: COc1cc(CN2CCN(c3ccc(Cl)cc3)CC2)c(OCCF)cc1OC
- Ki (D(1A) dopamine receptor): 3500 nM
- Ki [1]: 2800 nM
- Ki [2]: 4.4 nM
- Ki [3]: 100 nM
- Ki (D(2) dopamine receptor [4]): 760 nM
- Ki (D(3) dopamine receptor [5]): 3900 nM
- Ki (D(4) dopamine receptor): 1.7 nM
- Ratio Ki (Homo sapiens): 450
- Ratio Ki [9]: 2300

SMILES: Clc1ccc(N2CCN(Cc3cc4ccccn4n3)CC2)cc1
- Ki (D(1A) dopamine receptor): 5500 nM
- Ki [1]: 1700 nM
- Ki [2]: 270 nM
- Ki [3]: 900 nM

SMILES: COc1cccc(CN2CCN(c3ccccc3OC)CC2)c1
- Activity (D(2) dopamine receptor [6]): 6%
- Activity (D(3) dopamine receptor [7]): 39%
- Activity [8]: 26%

SMILES: Fc1ccc(N2CCN(Cc3ccccc3Br)CC2)cc1
- Activity (D(2) dopamine receptor [6]): 1%
- Activity (D(3) dopamine receptor [7]): 1%
- Activity [8]: 4%

SMILES: COc1cccc(N2CCN(Cc3ccccc3Br)CC2)c1
- Activity (D(2) dopamine receptor [6]): 2%
- Activity (D(3) dopamine receptor [7]): -0%
- Activity [8]: 4%

SMILES: COc1cccc(CN2CCN(c3ccccc3Cl)CC2)c1
- Activity (D(2) dopamine receptor [6]): 4%
- Activity (D(3) dopamine receptor [7]): 13%
- Activity [8]: 55%

SMILES: COc1cccc(CN2CCN(c3ccc(F)cc3)CC2)c1
- Activity (D(2) dopamine receptor [6]): 2%
- Activity (D(3) dopamine receptor [7]): -0%
- Activity [8]: 18%

SMILES: Clc1ccc(N2CCN(Cc3ccccc3Br)CC2)cc1Cl
- Activity (D(2) dopamine receptor [6]): 10%
- Activity (D(3) dopamine receptor [7]): 14%
- Activity [8]: -0%

SMILES: COc1ccccc1N1CCN(Cc2ccc(C#N)cc2)CC1
- Activity (D(2) dopamine receptor [6]): 4%
- Activity (D(3) dopamine receptor [7]): 5%
- Activity [8]: 82%

SMILES: Clc1ccccc1N1CCN(Cc2ccccc2Br)CC1
- Activity (D(2) dopamine receptor [6]): -0%
- Activity (D(3) dopamine receptor [7]): 4%
- Activity [8]: 9%

SMILES: N#Cc1ccc(CN2CCN(c3ccccc3Cl)CC2)cc1
- Activity (D(2) dopamine receptor [6]): 2%
- Activity (D(3) dopamine receptor [7]): 2%
- Activity [8]: 73%

SMILES: COc1ccccc1N1CCN(Cc2ccccc2Br)CC1
- Activity (D(2) dopamine receptor [6]): 9%
- Activity (D(3) dopamine receptor [7]): 21%
- Activity [8]: 44%

SMILES: COc1cc(CN2CCN(c3ccc(Cl)cc3)CC2)c(OCC[18F])cc1OC
- logD [10]: 2.8
- remaining at 1.5 h [11]: > 95%

SMILES: COc1ccccc1N1CCN(Cc2ccc(OCCF)cc2)CC1
- Ki (D(1A) dopamine receptor): 3400 nM
- Ki [2]: 47 nM
- Ki [3]: 5400 nM
- Ki (D(2) dopamine receptor [4]): 120 nM
- Ki (D(3) dopamine receptor [5]): 77 nM
- Ki (D(4) dopamine receptor): 3.7 nM

SMILES: Cc1ccc(N2CCN(Cc3ccc(C#N)cc3)CC2)cc1
- Activity (D(2) dopamine receptor [6]): -0%
- Activity (D(3) dopamine receptor [7]): 4%
- Activity [8]: 59%

SMILES: FCCOc1ccc(CN2CCN(c3ccc(Cl)cc3)CC2)cc1
- Ki (D(1A) dopamine receptor): 1400 nM
- Ki [1]: 5200 nM
- Ki [2]: 160 nM
- Ki [3]: 1800 nM
- Ki (D(2) dopamine receptor [4]): 1100 nM
- Ki (D(3) dopamine receptor [5]): 1100 nM
- Ki (D(4) dopamine receptor): 50 nM

SMILES: COc1ccccc1N1CCN(Cc2cccc(OCCF)c2)CC1
- Ki (D(1A) dopamine receptor): 5200 nM
- Ki [1]: 32 nM
- Ki [2]: 36 nM
- Ki [3]: 1900 nM
- Ki (D(2) dopamine receptor [4]): 57 nM
- Ki (D(3) dopamine receptor [5]): 270 nM
- Ki (D(4) dopamine receptor): 1.6 nM

SMILES: N#Cc1ccc(CN2CCN(c3ccc(F)cc3)CC2)cc1
- Activity (D(2) dopamine receptor [6]): -0%
- Activity (D(3) dopamine receptor [7]): 15%
- Activity [8]: 47%

SMILES: N#Cc1ccc(CN2CCN(c3ccc(Cl)c(Cl)c3)CC2)cc1
- Activity (D(2) dopamine receptor [6]): -0%
- Activity (D(3) dopamine receptor [7]): -0%
- Activity [8]: 91%

SMILES: COc1cccc(CN2CCN(c3ccc(Cl)c(Cl)c3)CC2)c1
- Activity (D(2) dopamine receptor [6]): 9%
- Activity (D(3) dopamine receptor [7]): 2%
- Activity [8]: 92%

SMILES: COc1cc(CN2CCN(c3ccccc3OC)CC2)ccc1OCCF
- Ki (D(1A) dopamine receptor): 5400 nM
- Ki [1]: 100 nM
- Ki [2]: 21 nM
- Ki [3]: 2100 nM
- Ki (D(2) dopamine receptor [4]): 310 nM
- Ki (D(3) dopamine receptor [5]): 1100 nM
- Ki (D(4) dopamine receptor): 1.8 nM

SMILES: COc1cc(CN2CCN(c3ccc(Cl)cc3)CC2)ccc1OCCF
- Ki (D(1A) dopamine receptor): 5700 nM
- Ki [1]: 18000 nM
- Ki [2]: 18 nM
- Ki [3]: 850 nM
- Ki (D(2) dopamine receptor [4]): 21000 nM
- Ki (D(3) dopamine receptor [5]): 4900 nM
- Ki (D(4) dopamine receptor): 12 nM
- Ratio Ki (Homo sapiens): 1750

SMILES: COc1cccc(N2CCN(Cc3ccc(C#N)cc3)CC2)c1
- Activity (D(2) dopamine receptor [6]): 2%
- Activity (D(3) dopamine receptor [7]): 6%
- Activity [8]: 69%

SMILES: COc1cccc(CN2CCN(c3cccc(OC)c3)CC2)c1
- Activity (D(2) dopamine receptor [6]): -0%
- Activity (D(3) dopamine receptor [7]): 9%
- Activity [8]: 46%

Source: ChEMBL document CHEMBL1143133, “Discovery of a dopamine D4 selective PET ligand candidate taking advantage of a click chemistry based REM linker” (Bioorg Med Chem Lett, 2008)
